From ChEMBL document CHEMBL1667822, “Selective antagonists of mouse trace amine-associated receptor 1 (mTAAR1): discovery of EPPTB (RO5212773)” (Bioorg Med Chem Lett, 2011) come the findings set out here.

Data set [1] deals with T1, Trace amine-associated receptor 1 (Mus musculus, UniProt Q923Y8). Put plainly: Inhibition of mouse TAAR1.
Data set [2] deals with T1, Trace amine-associated receptor 1. Put plainly: Antagonist activity at mouse TAAR1 assessed as reversal of endogenous beta-PEA effect. The data set is classed as functional. The procedure, abridged: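 Mouse TAAR1 antagonist dose–response run as an in vitro cAMP functional assay. Efficacy is the reversal of the effect of the endogenous agonist β-PEA, with 100% efficacy defined as 0% min% stim. Values are averages of at least two independent experiments.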

The target of data set [3] is Trace amine-associated receptor 1 (Mus musculus) (UniProt Q923Y8). Put plainly: Antagonist activity at mouse TAAR1 assessed as residual stimulation by in vitro cAMP functional assay relative to control. More on the design: concentration or dose not given beside the values. The method in brief:
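Mouse TAAR1 in vitro cAMP functional assay using the endogenous agonist β-PEA. The read-out is the residual β-PEA stimulation remaining at the maximum test-compound concentration. Values are averages of at least two independent experiments.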

Data set [4] in a line: Intrinsic clearance in mouse liver microsomes measured per mg of protein. Type of data set: ADME, Microsome. The method in brief:
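Intrinsic clearance from in vitro incubation of compound with mouse liver microsomes, expressed per mg microsomal protein.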
A general note: Liver microsomes are a subcellular fraction often used to study metabolism.

Data set [5] in a line: Lipophilicity, log D of the compound. The data set is classed as physicochemical. The settings on record: octanol/water.
The target in data set [6] is T2, Trace amine-associated receptor 1 (Homo sapiens, UniProt Q96RJ0).
T2 sequence (Q96RJ0 whole entry): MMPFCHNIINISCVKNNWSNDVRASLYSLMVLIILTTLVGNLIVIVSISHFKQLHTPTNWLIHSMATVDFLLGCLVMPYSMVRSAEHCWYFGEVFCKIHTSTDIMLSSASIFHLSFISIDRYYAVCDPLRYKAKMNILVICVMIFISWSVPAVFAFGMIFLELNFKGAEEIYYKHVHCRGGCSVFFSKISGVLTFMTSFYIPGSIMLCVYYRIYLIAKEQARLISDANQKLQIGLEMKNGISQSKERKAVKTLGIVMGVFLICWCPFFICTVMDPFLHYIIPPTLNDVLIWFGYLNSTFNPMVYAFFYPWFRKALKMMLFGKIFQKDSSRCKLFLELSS
Briefly: Inhibition of human TAAR1. The procedure, abridged: (§1)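 In vitro cAMP functional assay with antagonism read as reversal of the response to the endogenous agonist beta-PEA. Efficacy was scaled so that 100% equals 0% minimum stimulation. Residual beta-PEA stimulation was taken at the highest test-compound concentration. Values are means of at least two independent experiments, with duplicates typically within a twofold margin.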

The test system of data set [7] is Liver microsomes. Briefly: Intrinsic clearance in human liver microsomes measured per mg of protein. Type of data set: ADME, Microsome. The procedure, abridged: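 In vitro incubation with human liver microsomes. Intrinsic clearance is expressed per mg microsomal protein per minute.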
Data set [8] in a line: Aqueous solubility of the compound. The following applies: buffer. The data set is classed as physicochemical.
Data set [9] has as its target T2, Trace amine-associated receptor 1. Put plainly: Antagonist activity at human TAAR1 assessed as reversal of endogenous beta-PEA effect. The data set is classed as functional. The method in brief: as §1
The target in data set [10] is Trace amine-associated receptor 1 (Rattus norvegicus, UniProt Q923Y9). Put plainly: Inhibition of rat TAAR1. The method in brief: as §1

pIC50, pKi: −log10 of the molar value.

Sequence of Trace amine-associated receptor 1 (Mus musculus) (Q923Y8 whole entry): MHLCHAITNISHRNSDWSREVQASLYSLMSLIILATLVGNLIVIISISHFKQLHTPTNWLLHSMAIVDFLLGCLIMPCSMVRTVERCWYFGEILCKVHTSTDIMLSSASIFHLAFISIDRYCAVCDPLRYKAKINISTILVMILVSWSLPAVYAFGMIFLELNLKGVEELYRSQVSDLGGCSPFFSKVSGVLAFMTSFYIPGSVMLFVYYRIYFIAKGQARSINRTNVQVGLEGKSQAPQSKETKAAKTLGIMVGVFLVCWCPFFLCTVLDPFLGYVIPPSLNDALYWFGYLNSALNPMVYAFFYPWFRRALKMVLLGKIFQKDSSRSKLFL
T1 sequence (Q923Y8 whole entry): as above
Sequence of Trace amine-associated receptor 1 (Rattus norvegicus, UniProt Q923Y9) (Q923Y9 whole entry): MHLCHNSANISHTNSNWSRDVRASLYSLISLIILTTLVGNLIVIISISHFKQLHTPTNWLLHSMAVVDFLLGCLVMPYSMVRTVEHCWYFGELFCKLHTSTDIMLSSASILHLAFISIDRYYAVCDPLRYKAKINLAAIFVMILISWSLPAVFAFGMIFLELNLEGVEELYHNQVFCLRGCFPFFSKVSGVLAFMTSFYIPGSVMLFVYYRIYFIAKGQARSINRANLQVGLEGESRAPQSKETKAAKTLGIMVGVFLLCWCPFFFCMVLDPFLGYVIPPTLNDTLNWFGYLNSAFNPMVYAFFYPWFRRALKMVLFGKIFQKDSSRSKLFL

What is called pKi is −log10 of the Ki, conventionally taken in molar units. Take `COc1cccc(NC(=O)c2cccc(S(C)(=O)=O)c2)c1`: the pKi in [1] is 5.22.

The pIC50 is the IC50 on a negative log10 scale, so that one unit is a factor of ten. Regarding `Cc1cccc(NC(=O)c2ccc(N3CCCC3)c(C(F)(F)F)c2)c1`, the pIC50 in data set [2] was 7.15. Besides, in [3], the Activity was 0%.

On to `CCNc1ccc(C(=O)Nc2cccc(OC)c2)cc1[N+](=O)[O-]`, for which the negative-log IC50 (pIC50) in data set [2] was 7.12. Also, in data set [3], the Activity turned out to be 23%.

For `COc1cccc(NC(=O)c2ccc(Cl)c([N+](=O)[O-])c2)c1`, the negative-log IC50 (pIC50) in data set [2] was 7.92. Further, in [3], the Activity is 0%.

In the case of `COc1cccc(NC(=O)c2ccc(N3CCCCC3)c([N+](=O)[O-])c2)c1`, the negative logarithm of the IC50 (pIC50) in [2] was 7.72. The Activity in data set [3] was 0%.

Compound `COc1cccc(NC(=O)c2ccc(F)c(S(=O)(=O)N3CCCCC3)c2)c1` had a negative logarithm of the Ki (pKi) in data set [1] of 6.16.

In data set [1], `COc1cccc(NC(=O)c2cccc([N+](=O)[O-])c2)c1` had a negative-log Ki (pKi) of 6.72. Moreover, the negative-log IC50 (pIC50) in data set [2] is 6.18. Also, the Activity in data set [3] turned out to be 0%.

`COc1cccc(NC(=O)c2ccc(NCc3ccccc3)c([N+](=O)[O-])c2)c1`: the negative-log IC50 (pIC50) in data set [2] was 7.85. In addition, the Activity in data set [3] amounted to 3%.

As to `CC(C)Oc1cccc(NC(=O)c2ccc(N3CCCC3)c(C(F)(F)F)c2)c1`, in data set [1], the negative-log Ki (pKi) is 8.40. Besides, the negative logarithm of the IC50 (pIC50) in data set [2] is 7.57. For the same compound, the Activity in [3] is 0%.

`O=C(Nc1cccc(Br)c1)c1ccc(N2CCCC2)c(C(F)(F)F)c1`: the negative logarithm of the IC50 (pIC50) in data set [2] was 6.25. Further, the Activity in [3] came to 0%.

As to `CCCNc1ccc(C(=O)Nc2cccc(OC)c2)cc1[N+](=O)[O-]`, the pIC50 in [2] was 7.89. Also, the Activity in data set [3] was found to be 14%.

For `COc1cccc(NC(=O)c2ccc(N3CCCC3)c([N+](=O)[O-])c2)c1`, in [2], the negative-log IC50 (pIC50) is 7.77. In addition, the Activity in data set [3] was determined as 0%.

Turning to `COc1cccc(NC(=O)c2ccc(Br)c([N+](=O)[O-])c2)c1`, in data set [2], the negative-log IC50 (pIC50) was 7.37. The Activity in data set [3] came to 0%.

For `COc1cccc(NC(=O)c2ccc(F)c(C(C)=O)c2)c1`, the negative-log Ki (pKi) in [1] is 6.86.

Consider `O=C(Nc1cccc(OC(F)F)c1)c1ccc(N2CCCC2)c(C(F)(F)F)c1`, for which, in data set [2], the pIC50 was 6.73. Also, in data set [3], the Activity worked out at 0%.

`COc1cccc(NC(=O)c2ccc(N)c([N+](=O)[O-])c2)c1` showed a negative logarithm of the Ki (pKi) in [1] of 5.72.

The compound `COc1cccc(NC(=O)c2cnc(N3CCCC3)c(C(F)(F)F)c2)c1` gave a clearance in data set [4] of 321 µL/min/mg.

In general, logD refers to the decadic logarithm of the distribution of all forms, ionised or not, between an organic phase and buffer at a given pH. Regarding `COc1cccc(NC(=O)c2ccc(N3CCOCC3)c([N+](=O)[O-])c2)c1`, the clearance in data set [4] amounted to 18 µL/min/mg. The compound also gave a pKi in [1] of 6.99. This compound also had a logD in [5] of 2.7. Also, in [2], the pIC50 is 7.10. For the same compound, the Activity in data set [3] turned out to be 0%.

A word on the solubility: it is the concentration that dissolves in the medium under given conditions. Consider `COc1cccc(NC(=O)c2ccc(N3CCC(C)CC3)c([N+](=O)[O-])c2)c1`, for which the clearance in [4] was found to be 396 µL/min/mg; in data set [7], 154 µL/min/mg. The compound further registered a logD in [5] above 3. Further, the pKi in data set [6] was below 4.70. Moreover, the values for the negative-log IC50 (pIC50) in data set [2] and in data set [9] were 7.22 and 5.42, respectively. In addition, the Activity in data set [3] was determined as 0%. Besides, the solubility in data set [8] was below 1 µg/mL.

`O=C(Nc1cccc(OC(F)(F)C(F)F)c1)c1ccc(N2CCCC2)c(C(F)(F)F)c1`: the negative logarithm of the IC50 (pIC50) in [2] was 6.44. In addition, the Activity in data set [3] came to 0%.

The compound `COc1cccc(NC(=O)c2ccc(F)c(C)c2)c1` showed a pKi in [1] of 5.80.

`COc1cccc(NC(=O)c2ccc(F)c(F)c2)c1` had a pKi in [1] of 6.64.

As for `COc1cccc(NC(=O)c2ccc(NC(C)C)c([N+](=O)[O-])c2)c1`, the pIC50 in [2] is 6.85. In [3], the Activity was determined as 0%.

With `COc1cccc(NC(=O)c2ccc(N3CCC3)c([N+](=O)[O-])c2)c1`, in data set [2], the negative-log IC50 (pIC50) was 6.70. For the same compound, the Activity in data set [3] came to 9%.

Take `CCc1cccc(NC(=O)c2ccc(N3CCCC3)c(C(F)(F)F)c2)c1`: the negative logarithm of the IC50 (pIC50) in data set [2] is 6.33. Besides, the Activity in data set [3] turned out to be 0%.

Consider `COc1cccc(NC(=O)c2ccc(S(=O)(=O)N3CC(C)CC(C)C3)c(F)c2)c1` (racemic), for which the clearance is 1700 µL/min/mg in [4] and 538 µL/min/mg in data set [7]. Moreover, the pKi in [1] was 8.40; in data set [6], below 4.70; in data set [10], 5.86. In addition, the figures for the pIC50 in data set [2] and in data set [9] were 8.22 and below 5.00, respectively. For the same compound, the Activity in data set [3] was 28%. The solubility in data set [8] is below 1 µg/mL.

Turning to `COc1cccc(NC(=O)c2ccc(F)c(OC(F)(F)F)c2)c1`, the negative logarithm of the Ki (pKi) in data set [1] is 6.86.

Regarding `COc1cccc(NC(=O)c2ccc(F)c(C#N)c2)c1`, in data set [1], the pKi was 6.83.

In turn, `COc1cccc(NC(=O)c2ccc(Cl)c(Cl)c2)c1` showed a negative-log Ki (pKi) in data set [1] of 7.60.

`O=C(Nc1cccc(F)c1)c1ccc(N2CCCC2)c(C(F)(F)F)c1`: in data set [2], the pIC50 was 7.70. In addition, in data set [3], the Activity came to 0%.

As for `O=C(Nc1cccc(Cl)c1)c1ccc(N2CCCC2)c(C(F)(F)F)c1`, the pIC50 in data set [2] was 6.61. Also, the Activity in [3] amounted to 0%.

As for `COc1cccc(NC(=O)c2cnc(N3CCC(C)CC3)c(C(F)(F)F)c2)c1`, the clearance in data set [4] amounted to 107 µL/min/mg. Besides, the logD in data set [5] is above 4.

Consider `COc1cccc(NC(=O)c2ccc(F)c(S(N)(=O)=O)c2)c1`, for which the pKi in data set [1] is 5.13.

As to `CC(=O)c1cccc(NC(=O)c2ccc(N3CCCC3)c(C(F)(F)F)c2)c1`, the negative-log IC50 (pIC50) in [2] was 6.92. Besides, in [3], the Activity turned out to be 0%.

Turning to `O=C(Nc1cccc(OC(F)(F)F)c1)c1ccc(N2CCCC2)c(C(F)(F)F)c1`, the negative-log Ki (pKi) in [1] is 7.00.

In [1], `COc1cccc(NC(=O)c2ccc(-n3cccn3)c([N+](=O)[O-])c2)c1` gave a pKi of 6.58.

As for `COc1cccc(NC(=O)c2ccc(N3CCN(C)CC3)c([N+](=O)[O-])c2)c1`, in data set [1], the negative-log Ki (pKi) is 6.79.

In data set [1], `O=C(Nc1cccc(Oc2ccccc2)c1)c1ccc(N2CCCC2)c(C(F)(F)F)c1` had a pKi of 7.09.

On to `COc1cccc(NC(=O)c2ccc(N3CCCC3)c(C(F)(F)F)c2)c1`, for which the clearance in data set [4] was found to be 341 µL/min/mg. Also, the negative logarithm of the Ki (pKi) in [1] is 8.52. Moreover, in [2], the pIC50 is 7.17. For the same compound, the Activity in data set [3] was found to be 0%.

Turning to `COc1cccc(NC(=O)c2ccc(Nc3ccccc3)c([N+](=O)[O-])c2)c1`, the negative-log IC50 (pIC50) in [2] was 6.76. Moreover, the Activity in data set [3] is 0%.
